One molecule from ChEMBL document CHEMBL4837207, “Discovery of pyrrolo[2,3-d]pyrimidine derivatives as potent Axl inhibitors: Design, synthesis and biological evaluation” (Eur J Med Chem, 2021) can be followed below.

Data set [1] addresses T1, Hepatocyte growth factor receptor (Homo sapiens, UniProt P08581). The experiment in a line: Inhibition of c-MET (unknown origin) by ELISA.
The test system of another data set is BaF3. Put plainly: Antiproliferative activity against mouse BaF3 stably expressing human TEL-AXL incubated for 72 hrs. It counts as functional, cell-based. The settings on record: BaF3, 72 h.
Data set [2] is described as follows: Tmax in Sprague-Dawley rat at 3 mg/kg, po via gavage measured up to 24 hrs by LC-MS analysis. It counts as ADME, organism-based. The settings on record: in vivo. A digest of the protocol: (§1)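 Male Sprague-Dawley rats (n = 3) dosed once by oral gavage at 3 mg/kg as a solution in 5% DMSO/95% (0.5% CMC-Na). Blood sampled at 0.25, 0.5, 1, 2, 4, 6, 8 and 24 h, kept on wet ice, serum separated by centrifugation and stored at -20 °C. Serum levels measured by LC-MS/MS; parameters reported as means.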

Data set [3] is described as follows: Half life in Sprague-Dawley rat at 3 mg/kg, po via gavage measured up to 24 hrs by LC-MS analysis. It counts as ADME, organism-based. The settings on record: in vivo. A digest of the protocol: as §1
A short description of data set [4]: AUC (0 to infinity) in Sprague-Dawley rat at 3 mg/kg, po via gavage measured up to 24 hrs by LC-MS analysis. It counts as ADME, organism-based. Also noted: route oral, dose 3 mg/kg, time <=24. The settings on record: in vivo. An outline of the steps:
as §1

In data set [5] the target is Vascular endothelial growth factor receptor 2 (Homo sapiens, UniProt P35968). Put plainly: Inhibition of VEGFR2 (unknown origin) by ELISA.
The target of data set [6] is Platelet-derived growth factor receptor alpha (Homo sapiens, UniProt P16234). Put plainly: Inhibition of PDGFRalpha (unknown origin) by ELISA. (In general: An ELISA detects its analyte on a solid surface through an enzyme-linked reagent.)
For data set [7], the target named is Platelet-derived growth factor receptor beta (Homo sapiens, UniProt P09619). The experiment in a line: Inhibition of PDGFRbeta (unknown origin) by ELISA.
Data set [8] deals with T2, Receptor-type tyrosine-protein kinase FLT3 (Homo sapiens, UniProt P36888).
T2 sequence (P36888 whole entry): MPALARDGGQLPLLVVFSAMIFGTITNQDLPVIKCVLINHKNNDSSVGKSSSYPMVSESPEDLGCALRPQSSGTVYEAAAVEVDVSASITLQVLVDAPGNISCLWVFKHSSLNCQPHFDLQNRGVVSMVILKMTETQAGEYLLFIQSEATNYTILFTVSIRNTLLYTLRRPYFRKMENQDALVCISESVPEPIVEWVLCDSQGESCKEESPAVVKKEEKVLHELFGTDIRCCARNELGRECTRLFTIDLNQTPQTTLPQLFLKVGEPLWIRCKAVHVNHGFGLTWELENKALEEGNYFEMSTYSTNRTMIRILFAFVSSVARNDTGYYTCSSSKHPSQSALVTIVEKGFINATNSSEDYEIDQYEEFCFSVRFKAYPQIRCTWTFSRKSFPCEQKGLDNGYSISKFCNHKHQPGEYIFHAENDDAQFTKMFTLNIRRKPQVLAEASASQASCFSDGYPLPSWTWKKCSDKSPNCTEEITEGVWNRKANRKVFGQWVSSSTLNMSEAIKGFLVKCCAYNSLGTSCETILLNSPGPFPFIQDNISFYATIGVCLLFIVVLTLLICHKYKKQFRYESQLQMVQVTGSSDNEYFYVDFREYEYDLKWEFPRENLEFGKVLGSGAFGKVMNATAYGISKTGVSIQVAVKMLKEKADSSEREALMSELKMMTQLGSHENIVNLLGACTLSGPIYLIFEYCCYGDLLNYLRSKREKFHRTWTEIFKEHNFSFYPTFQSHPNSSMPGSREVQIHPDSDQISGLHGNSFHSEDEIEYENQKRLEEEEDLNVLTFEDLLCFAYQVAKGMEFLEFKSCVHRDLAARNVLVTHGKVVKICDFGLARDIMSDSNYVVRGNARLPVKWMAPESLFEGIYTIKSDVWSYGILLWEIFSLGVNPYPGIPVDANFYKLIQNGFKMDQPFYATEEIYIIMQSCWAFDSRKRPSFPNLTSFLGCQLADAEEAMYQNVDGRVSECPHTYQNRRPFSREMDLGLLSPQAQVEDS
The experiment in a line: Inhibition of FLT-3 (unknown origin) by ELISA.

Data set [9] concerns the target Receptor tyrosine-protein kinase erbB-4 (Homo sapiens, UniProt Q15303). The experiment in a line: Inhibition of ERBB4 (unknown origin) by ELISA.
The target of data set [10] is Proto-oncogene tyrosine-protein kinase Src (Homo sapiens, UniProt P12931). Put plainly: Inhibition of SRC (unknown origin) by ELISA.
A further data set addresses Ephrin type-A receptor 2 (Homo sapiens, UniProt P29317). Put plainly: Inhibition of EPHA2 (unknown origin) by ELISA.
Data set [11] concerns the target T3, Tyrosine-protein kinase receptor UFO (Mus musculus) (UniProt Q00993).
T3 sequence (whole entry): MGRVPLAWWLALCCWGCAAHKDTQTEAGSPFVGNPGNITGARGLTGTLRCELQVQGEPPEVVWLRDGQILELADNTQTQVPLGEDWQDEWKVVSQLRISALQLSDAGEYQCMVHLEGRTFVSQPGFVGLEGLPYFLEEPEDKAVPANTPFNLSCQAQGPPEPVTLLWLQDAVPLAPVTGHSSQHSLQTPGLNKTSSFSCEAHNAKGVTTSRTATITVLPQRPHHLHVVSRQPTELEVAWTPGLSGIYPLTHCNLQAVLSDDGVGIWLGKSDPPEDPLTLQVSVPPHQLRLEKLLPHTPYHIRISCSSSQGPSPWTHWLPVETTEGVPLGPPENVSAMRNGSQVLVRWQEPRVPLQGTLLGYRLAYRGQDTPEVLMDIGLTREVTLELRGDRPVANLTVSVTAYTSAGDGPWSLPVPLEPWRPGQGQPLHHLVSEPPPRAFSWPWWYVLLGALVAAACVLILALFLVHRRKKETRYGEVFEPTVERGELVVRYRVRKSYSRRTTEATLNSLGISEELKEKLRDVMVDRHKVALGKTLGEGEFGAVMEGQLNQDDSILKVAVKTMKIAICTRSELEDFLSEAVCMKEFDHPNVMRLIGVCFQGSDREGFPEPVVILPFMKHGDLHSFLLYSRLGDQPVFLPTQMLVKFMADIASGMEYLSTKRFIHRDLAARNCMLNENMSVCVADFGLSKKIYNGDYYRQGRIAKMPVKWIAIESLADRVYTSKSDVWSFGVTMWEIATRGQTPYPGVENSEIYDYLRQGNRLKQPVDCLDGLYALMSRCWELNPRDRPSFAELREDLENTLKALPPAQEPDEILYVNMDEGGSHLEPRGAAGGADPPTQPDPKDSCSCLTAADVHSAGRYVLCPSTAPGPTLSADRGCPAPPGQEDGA
Put plainly: Inhibition of AXL in mouse BaF3 cells assessed as reduction in AKT phosphorylation at S473 residue by Western blot analysis. The class given is cell-based. The settings on record: dose 0.1-10 nM. A digest of the protocol:
(§2)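 Cells in exponential growth (BaF3 engineered to stably express constitutively active human wild-type TEL-Axl; MKN-45) exposed to the indicated concentrations for 2 h, then lysed in 1× SDS sample buffer. Phosphorylated proteins detected by Western blot.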
(A western blot detects proteins with antibodies after separation by electrophoresis.)

Data set [12] addresses T1, Hepatocyte growth factor receptor. The experiment in a line: Inhibition of c-met phosphorylation at Y1234/Y1235 residues in human MKN-45 cells by Western blot analysis. The class given is cell-based. The settings on record: dose 2.5-20 nM. An outline of the steps: as §2

Each structure is given as a SMILES string.

T1 sequence (P08581 whole entry): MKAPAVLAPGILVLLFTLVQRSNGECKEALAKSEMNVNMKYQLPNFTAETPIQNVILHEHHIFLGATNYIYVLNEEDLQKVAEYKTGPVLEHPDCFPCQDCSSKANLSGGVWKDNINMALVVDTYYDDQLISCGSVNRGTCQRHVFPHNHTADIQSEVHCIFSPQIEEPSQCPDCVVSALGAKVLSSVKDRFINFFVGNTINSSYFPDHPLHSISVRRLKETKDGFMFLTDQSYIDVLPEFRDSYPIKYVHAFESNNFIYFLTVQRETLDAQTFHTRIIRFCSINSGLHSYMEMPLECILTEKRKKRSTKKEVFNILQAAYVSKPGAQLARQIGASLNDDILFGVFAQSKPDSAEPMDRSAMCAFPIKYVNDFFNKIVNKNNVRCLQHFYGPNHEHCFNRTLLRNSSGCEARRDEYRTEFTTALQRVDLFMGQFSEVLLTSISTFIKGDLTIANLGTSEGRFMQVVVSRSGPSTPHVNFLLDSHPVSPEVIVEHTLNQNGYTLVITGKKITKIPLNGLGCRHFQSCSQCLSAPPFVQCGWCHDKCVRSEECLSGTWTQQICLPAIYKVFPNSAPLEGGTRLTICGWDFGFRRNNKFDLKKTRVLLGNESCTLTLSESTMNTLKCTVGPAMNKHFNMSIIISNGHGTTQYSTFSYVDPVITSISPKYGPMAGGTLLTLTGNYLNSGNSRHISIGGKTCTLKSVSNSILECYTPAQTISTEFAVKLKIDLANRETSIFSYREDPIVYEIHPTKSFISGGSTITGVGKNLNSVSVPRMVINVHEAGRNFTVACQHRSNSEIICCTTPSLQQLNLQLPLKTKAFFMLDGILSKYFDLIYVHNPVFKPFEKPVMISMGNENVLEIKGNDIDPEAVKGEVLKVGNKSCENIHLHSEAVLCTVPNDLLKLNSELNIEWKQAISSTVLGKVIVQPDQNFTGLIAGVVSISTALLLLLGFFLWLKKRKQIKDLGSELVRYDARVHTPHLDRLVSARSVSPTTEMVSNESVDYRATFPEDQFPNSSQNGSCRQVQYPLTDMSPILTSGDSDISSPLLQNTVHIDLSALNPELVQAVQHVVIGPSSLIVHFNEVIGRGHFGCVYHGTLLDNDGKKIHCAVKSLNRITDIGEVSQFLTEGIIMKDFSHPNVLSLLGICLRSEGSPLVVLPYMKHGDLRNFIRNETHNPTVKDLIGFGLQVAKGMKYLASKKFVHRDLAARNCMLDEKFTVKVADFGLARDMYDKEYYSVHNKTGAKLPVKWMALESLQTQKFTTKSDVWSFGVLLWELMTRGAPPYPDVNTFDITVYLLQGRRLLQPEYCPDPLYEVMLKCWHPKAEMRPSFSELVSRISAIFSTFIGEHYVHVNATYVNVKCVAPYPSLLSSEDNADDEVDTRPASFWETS
Chain of Vascular endothelial growth factor receptor 2 (P35968 whole entry): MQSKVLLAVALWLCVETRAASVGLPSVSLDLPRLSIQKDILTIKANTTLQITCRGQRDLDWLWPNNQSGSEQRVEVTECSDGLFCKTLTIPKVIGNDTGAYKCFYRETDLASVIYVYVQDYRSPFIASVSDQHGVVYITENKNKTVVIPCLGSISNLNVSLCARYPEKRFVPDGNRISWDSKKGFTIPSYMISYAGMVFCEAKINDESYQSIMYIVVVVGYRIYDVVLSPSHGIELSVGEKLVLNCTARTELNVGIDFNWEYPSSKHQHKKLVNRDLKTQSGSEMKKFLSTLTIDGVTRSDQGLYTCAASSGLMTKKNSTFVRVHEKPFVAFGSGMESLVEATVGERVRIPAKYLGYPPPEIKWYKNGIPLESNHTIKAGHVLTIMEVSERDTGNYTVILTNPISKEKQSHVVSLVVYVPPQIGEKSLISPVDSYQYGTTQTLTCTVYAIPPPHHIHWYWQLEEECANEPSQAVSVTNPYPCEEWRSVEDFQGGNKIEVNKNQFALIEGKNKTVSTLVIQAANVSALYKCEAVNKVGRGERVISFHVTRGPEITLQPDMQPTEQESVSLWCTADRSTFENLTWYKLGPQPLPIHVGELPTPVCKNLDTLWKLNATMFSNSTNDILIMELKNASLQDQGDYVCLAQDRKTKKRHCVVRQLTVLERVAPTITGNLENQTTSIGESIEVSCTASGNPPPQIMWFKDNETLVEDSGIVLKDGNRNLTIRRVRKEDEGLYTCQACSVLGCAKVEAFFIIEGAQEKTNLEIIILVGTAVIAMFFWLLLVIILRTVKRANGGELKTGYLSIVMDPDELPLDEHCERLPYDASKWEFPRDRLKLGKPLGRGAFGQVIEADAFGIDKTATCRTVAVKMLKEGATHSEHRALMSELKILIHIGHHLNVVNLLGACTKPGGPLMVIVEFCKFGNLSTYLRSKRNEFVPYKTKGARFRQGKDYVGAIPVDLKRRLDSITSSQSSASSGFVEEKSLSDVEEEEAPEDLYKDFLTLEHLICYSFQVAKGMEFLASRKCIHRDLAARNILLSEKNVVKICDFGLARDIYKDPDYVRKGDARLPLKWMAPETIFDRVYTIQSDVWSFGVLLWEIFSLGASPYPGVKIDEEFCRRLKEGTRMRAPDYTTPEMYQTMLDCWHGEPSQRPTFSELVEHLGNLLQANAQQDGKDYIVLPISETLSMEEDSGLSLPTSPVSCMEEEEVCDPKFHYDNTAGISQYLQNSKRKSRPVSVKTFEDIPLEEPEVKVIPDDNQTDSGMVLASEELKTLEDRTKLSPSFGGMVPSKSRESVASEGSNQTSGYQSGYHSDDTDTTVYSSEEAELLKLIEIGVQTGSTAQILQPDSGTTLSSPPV
Chain of Ephrin type-A receptor 2 (P29317 whole entry): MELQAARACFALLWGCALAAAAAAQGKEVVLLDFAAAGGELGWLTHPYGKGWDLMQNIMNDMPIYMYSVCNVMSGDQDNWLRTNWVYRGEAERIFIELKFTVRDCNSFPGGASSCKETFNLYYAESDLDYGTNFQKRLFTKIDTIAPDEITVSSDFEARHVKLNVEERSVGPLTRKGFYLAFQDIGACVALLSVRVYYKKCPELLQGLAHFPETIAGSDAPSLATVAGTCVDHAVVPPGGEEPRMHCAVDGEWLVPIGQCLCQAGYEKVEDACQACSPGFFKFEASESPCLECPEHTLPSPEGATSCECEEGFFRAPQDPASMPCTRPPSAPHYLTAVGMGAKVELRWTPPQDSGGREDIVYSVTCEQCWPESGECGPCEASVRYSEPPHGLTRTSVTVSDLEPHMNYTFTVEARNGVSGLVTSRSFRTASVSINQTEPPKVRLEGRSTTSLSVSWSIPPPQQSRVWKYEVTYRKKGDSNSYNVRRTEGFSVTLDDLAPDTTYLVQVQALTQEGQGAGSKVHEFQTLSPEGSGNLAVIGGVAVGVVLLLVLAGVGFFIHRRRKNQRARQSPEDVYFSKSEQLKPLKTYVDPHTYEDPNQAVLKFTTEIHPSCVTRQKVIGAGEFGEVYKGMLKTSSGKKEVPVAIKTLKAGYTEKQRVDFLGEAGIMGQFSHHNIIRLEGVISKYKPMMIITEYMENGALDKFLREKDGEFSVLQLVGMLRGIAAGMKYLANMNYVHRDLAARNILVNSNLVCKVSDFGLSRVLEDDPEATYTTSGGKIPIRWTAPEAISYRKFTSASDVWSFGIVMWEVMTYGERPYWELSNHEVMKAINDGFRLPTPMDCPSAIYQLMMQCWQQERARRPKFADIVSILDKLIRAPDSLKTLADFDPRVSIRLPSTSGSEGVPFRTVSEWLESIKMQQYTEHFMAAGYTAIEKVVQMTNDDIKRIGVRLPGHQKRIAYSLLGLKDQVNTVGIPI
Chain of Proto-oncogene tyrosine-protein kinase Src (P12931 2-536 limits assumed): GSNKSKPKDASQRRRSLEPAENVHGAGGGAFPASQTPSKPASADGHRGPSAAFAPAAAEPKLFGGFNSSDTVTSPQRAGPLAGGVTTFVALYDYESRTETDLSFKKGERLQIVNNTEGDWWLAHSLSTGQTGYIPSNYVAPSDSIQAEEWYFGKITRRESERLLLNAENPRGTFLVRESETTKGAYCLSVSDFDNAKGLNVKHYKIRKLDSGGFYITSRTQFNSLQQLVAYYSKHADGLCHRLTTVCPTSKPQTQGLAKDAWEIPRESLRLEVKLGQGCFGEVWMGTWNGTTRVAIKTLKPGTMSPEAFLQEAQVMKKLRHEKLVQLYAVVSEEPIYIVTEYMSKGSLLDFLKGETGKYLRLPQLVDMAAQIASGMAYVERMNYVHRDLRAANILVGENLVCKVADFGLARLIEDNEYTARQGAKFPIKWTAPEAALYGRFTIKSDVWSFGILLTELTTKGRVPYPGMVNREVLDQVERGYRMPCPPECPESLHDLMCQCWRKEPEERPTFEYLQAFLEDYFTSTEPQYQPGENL

In general, IC50 refers to the concentration that gives 50% inhibition. The term Tmax denotes the time at which the peak concentration occurs. Broadly, the half-life is the time needed for the level to fall by half in the phase considered. Read a low half-life as fast loss. For orientation: AUC(0-inf) means total exposure, with the tail of the curve extrapolated. A higher AUC(0-inf) goes with high exposure. Regarding `CC(C)n1cc(C(=O)Nc2cc(F)c(-c3c[nH]c4ncnc(N)c34)cc2F)c(=O)c(-c2ccc(F)cc2)c1`, the IC50 in data set [1] is 4.5 nM; with BaF3, below 1 nM; in [5], above 1000 nM; in [6] it was above 1000 nM; in data set [7] it was above 1000 nM; in [8] it was above 1000 nM. In addition, the IC50 was above 1000 nM in data set [9], above 1000 nM in [10] and above 500 nM at Ephrin type-A receptor 2. Also, the Tmax in data set [2] was 1.08 h. Moreover, in [3], the half-life was 2.74 h. In [4], the AUC(0-inf) worked out at 44300 ng·h/mL. The inhibition result in data set [11] and in data set [12] was “Dose-Dependent Effect” in each case.
